Test results from ChEMBL document CHEMBL1157555, “Synthesis and pharmacological evaluation of novel 1,3,8- and 1,3,7,8-substituted xanthines as adenosine receptor antagonists” (Bioorg Med Chem, 2010).

Legend:
Adenosine receptor A1 = target: T1, Adenosine receptor A1 (Homo sapiens, UniProt P30542); assay: Displacement of [3H]DPCPX from human recombinant adenosine A1 receptor expressed in CHO cells by microplate beta scintillation counter; format: cell-based
T1 sequence (P30542 whole entry): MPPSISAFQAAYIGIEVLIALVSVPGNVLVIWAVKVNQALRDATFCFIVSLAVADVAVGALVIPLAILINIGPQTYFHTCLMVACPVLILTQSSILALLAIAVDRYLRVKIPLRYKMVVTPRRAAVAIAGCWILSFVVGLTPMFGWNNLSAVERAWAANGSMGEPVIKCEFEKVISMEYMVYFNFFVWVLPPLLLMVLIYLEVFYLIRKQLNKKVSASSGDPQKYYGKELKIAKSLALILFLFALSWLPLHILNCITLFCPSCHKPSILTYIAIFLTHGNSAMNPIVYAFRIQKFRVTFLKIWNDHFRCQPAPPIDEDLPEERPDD
How it was run: (§1)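 Membranes from CHO cells expressing human A1 were labelled with 2 nM [3H]DPCPX. Non-specific binding was defined with (R)-PIA. Incubation ran 60 min at 25 °C, then samples were filtered and counted by beta scintillation. IC50 came from non-linear regression, and Ki from Cheng–Prusoff. Weak or poorly soluble compounds were reported as % inhibition of specific binding at a single concentration. Mean of 3 experiments, each in duplicate.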

Adenosine receptor A3 = target: T2, Adenosine receptor A3 (Homo sapiens, UniProt P0DMS8); assay: Displacement of [3H]NECA from human recombinant adenosine A3 receptor expressed in human HeLa cells by microplate beta scintillation counter; format: cell-based
T2 sequence (P0DMS8 whole entry): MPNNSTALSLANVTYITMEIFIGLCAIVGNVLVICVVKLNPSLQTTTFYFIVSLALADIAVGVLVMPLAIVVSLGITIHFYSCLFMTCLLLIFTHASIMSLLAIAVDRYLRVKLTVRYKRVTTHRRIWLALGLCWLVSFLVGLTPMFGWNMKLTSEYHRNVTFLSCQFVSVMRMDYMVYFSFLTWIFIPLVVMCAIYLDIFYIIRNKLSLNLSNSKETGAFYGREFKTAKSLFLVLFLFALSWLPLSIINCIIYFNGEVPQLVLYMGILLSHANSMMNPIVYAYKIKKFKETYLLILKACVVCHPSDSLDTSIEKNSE
How it was run: (§2)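 HeLa-A3 cell membranes were labelled with 30 nM [3H]NECA. Non-specific binding was defined with (R)-PIA. After 180 min at 25 °C, samples were filtered and counted by beta scintillation. Ki was calculated by Cheng–Prusoff from IC50 obtained by non-linear regression. Weak or poorly soluble compounds were reported as % inhibition of specific binding at a single concentration. Mean of 3 experiments in duplicate.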

[1] = target: T3, Adenosine receptor A2b (Homo sapiens) (UniProt P29275); assay: Displacement of [3H]DPCPX from human recombinant adenosine A2B receptor expressed in HEK293 cells at 1 uM by microplate beta scintillation counter; format: cell-based
T3 sequence (whole entry): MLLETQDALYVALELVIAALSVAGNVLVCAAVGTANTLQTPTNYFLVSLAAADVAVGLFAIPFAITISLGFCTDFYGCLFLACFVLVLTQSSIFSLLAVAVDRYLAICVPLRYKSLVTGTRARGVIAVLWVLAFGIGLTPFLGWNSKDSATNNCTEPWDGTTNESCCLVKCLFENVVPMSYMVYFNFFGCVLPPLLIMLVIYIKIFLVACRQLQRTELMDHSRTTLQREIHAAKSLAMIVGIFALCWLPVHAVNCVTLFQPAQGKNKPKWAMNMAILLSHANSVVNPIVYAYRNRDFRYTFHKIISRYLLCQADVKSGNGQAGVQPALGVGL
How it was run: (§3)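 Membranes from HEK-293 cells expressing human A2B were labelled with 35 nM [3H]DPCPX. Incubation ran 30 min at 25 °C, followed by filtration and beta scintillation counting. IC50 was fitted by non-linear regression and converted to Ki by Cheng–Prusoff. Weak or poorly soluble compounds were given as % inhibition of specific binding at a single concentration. n = 3, each in duplicate.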

Adenosine receptor A2a [2] = target: T4, Adenosine receptor A2a (Homo sapiens, UniProt P29274); assay: Displacement of [3H]ZM241385 from human recombinant adenosine A2A receptor expressed in human HeLa cells at 1 uM by microplate beta scintillation counter; format: cell-based
How it was run: (§4)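 Competition used HeLa cell membranes expressing human A2A with [3H]ZM241385. Non-specific binding was set with NECA. Incubation was 30 min at 25 °C, then filtration and beta scintillation counting. IC50 from non-linear regression was converted to Ki (Cheng–Prusoff). Weak or poorly soluble compounds were reported as % inhibition of specific binding at a single concentration. Three experiments, each in duplicate.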

[3] = target: T5, Adenosine receptor A1 (Homo sapiens) (UniProt P30542); assay: Displacement of [3H]DPCPX from human recombinant adenosine A1 receptor expressed in CHO cells at 1 uM by microplate beta scintillation counter; format: cell-based; how it was run: as §1
T5 sequence (whole entry): T1 sequence (P30542 whole entry)

[4] = target: T6, Adenosine receptor A3 (Homo sapiens) (UniProt P0DMS8); assay: Displacement of [3H]NECA from human recombinant adenosine A3 receptor expressed in human HeLa cells at 1 uM by microplate beta scintillation counter; format: cell-based; how it was run: as §2
T6 sequence (whole entry): T2 sequence (P0DMS8 whole entry)

Homo sapiens [5] = species: Homo sapiens; assay: Selectivity ratio of Ki for human adenosine A2A receptor to Ki for human adenosine A2B receptor
How it was run: (§5)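 Ratios of Ki values at each human subtype to Ki at human A2B (HEK-293 membranes, [3H]DPCPX). Each Ki was derived by Cheng–Prusoff from IC50 of radioligand competition binding in membranes of transfected cells. Results are the mean of 3 experiments, each in duplicate.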

Homo sapiens [6] = species: Homo sapiens; assay: Selectivity ratio of Ki for human adenosine A1 receptor to Ki for human adenosine A2B receptor; how it was run: as §5
Adenosine receptor A2b = target: T7, Adenosine receptor A2b (Homo sapiens, UniProt P29275); assay: Displacement of [3H]DPCPX from human recombinant adenosine A2B receptor expressed in HEK293 cells by microplate beta scintillation counter; format: cell-based; how it was run: as §3
T7 sequence (P29275 whole entry): T3 sequence (whole entry)

Adenosine receptor A2a [7] = target: T4, Adenosine receptor A2a; assay: Displacement of [3H]ZM241385 from human recombinant adenosine A2A receptor expressed in human HeLa cells by microplate beta scintillation counter; format: cell-based; how it was run: as §4
Homo sapiens [8] = species: Homo sapiens; assay: Selectivity ratio of Ki for human adenosine A3 receptor to Ki for human adenosine A2B receptor; how it was run: as §5

T4 sequence (P29274 whole entry): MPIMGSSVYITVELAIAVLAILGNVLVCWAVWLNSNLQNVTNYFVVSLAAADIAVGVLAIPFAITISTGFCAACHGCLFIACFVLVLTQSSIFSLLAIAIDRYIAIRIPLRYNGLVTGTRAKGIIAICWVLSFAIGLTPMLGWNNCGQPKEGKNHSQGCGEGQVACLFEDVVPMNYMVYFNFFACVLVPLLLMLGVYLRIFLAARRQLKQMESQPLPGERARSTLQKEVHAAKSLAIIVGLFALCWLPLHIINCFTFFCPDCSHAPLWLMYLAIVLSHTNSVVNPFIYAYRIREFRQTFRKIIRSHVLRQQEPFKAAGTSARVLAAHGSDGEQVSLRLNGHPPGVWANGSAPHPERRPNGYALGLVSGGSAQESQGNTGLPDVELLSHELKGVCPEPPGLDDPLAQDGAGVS

Structure (SMILES)	Ki (Adenosine receptor A1) [nM]	Ki (Adenosine receptor A3) [nM]	Activity [1] [%]	Activity (Adenosine receptor A2a [2]) [%]	Activity [3] [%]	Activity [4] [%]	Ratio Ki (Homo sapiens [5])	Ratio Ki (Homo sapiens [6])	Ki (Adenosine receptor A2b) [nM]	Ki (Adenosine receptor A2a [7]) [nM]	Ratio Ki (Homo sapiens [8])
CCCn1c(=O)c2[nH]c(-c3ccccc3)nc2n(CCS(=O)(=O)CC)c1=O	93.3	93.3	39	3							
CCn1c(=O)c2[nH]c(Cc3c(F)cccc3F)nc2n(Cc2ccccc2)c1=O			8	1	23	1					
CCn1c(=O)c2c(nc(Cc3c(F)cccc3F)n2C)n(Cc2cccs2)c1=O	120					20	1.3	0.9	135	178	
CCSCCn1c(=O)n(CC)c(=O)c2[nH]c(-c3ccc(-c4ccccc4)cc3)nc21			22	4	7	17					
CCn1c(=O)c2[nH]c(Cc3ccco3)nc2n(Cc2ccccc2)c1=O			34	9	23	30					
CCn1c(=O)c2[nH]c(Cc3ccccc3)nc2n(CC[S+]([O-])CC)c1=O (stereo not drawn)			0	0	5	3					
CCn1c(=O)c2c(nc(Cc3ccco3)n2C)n(Cc2ccccc2)c1=O					29	14	6.2		282	1740	
CCn1c(=O)c2[nH]c(Cc3cccs3)nc2n(Cc2ccccc2)c1=O			52	6	22	39					
CCn1c(=O)c2c(nc(Cc3cccs3)n2C)n(Cc2cccs2)c1=O	95.5					1	3.5	2.7	35.5	123	
CCCn1c(=O)c2c(nc(-c3ccccc3)n2C)n(CCSCC)c1=O			26	2	17	1					
CCCn1c(=O)c2[nH]c(Cc3ccccc3)nc2n(CCS(=O)(=O)CC)c1=O			2	13	15	15					
CCn1c(=O)c2[nH]c(-c3ccccc3)nc2n(CCS(=O)(=O)CC)c1=O			18	0	35	35					
O=c1c2[nH]c(Cc3cccs3)nc2n(CC2CCCCC2)c(=O)n1CC1CCCCC1			1	50	4	16					
CCn1c(=O)c2c(nc(Cc3c(F)cccc3F)n2C)n(Cc2ccccc2)c1=O			48	28	21	4					
CCCn1c(=O)c2c(nc(-c3ccccc3)n2C)n(CC2CCCO2)c1=O (stereo not drawn)		631	41	25	38						
CCCn1c(=O)c2[nH]c(Cc3ccccc3)nc2n(CC2CCCO2)c1=O (stereo not drawn)			32	24	2	10					
Cn1c(=O)c2[nH]c(-c3cccs3)nc2n(CC2CCCCC2)c1=O	219		34	29		41					

Structure (SMILES)	Ki (Adenosine receptor A1) [nM]	Ki (Adenosine receptor A3) [nM]	Activity [1] [%]	Activity (Adenosine receptor A2a [2]) [%]	Activity [3] [%]	Activity [4] [%]	Ratio Ki (Homo sapiens [5])	Ratio Ki (Homo sapiens [6])	Ki (Adenosine receptor A2b) [nM]	Ki (Adenosine receptor A2a [7]) [nM]	Ratio Ki (Homo sapiens [8])
CCCn1c(=O)c2[nH]c(-c3ccccc3)nc2n(CCOCC)c1=O			24	6	39	47					
CCCn1c(=O)c2[nH]c(-c3ccccc3)nc2n(CC[S+]([O-])CC)c1=O (stereo not drawn)	195	245		9					589		0.4
CCn1c(=O)c2[nH]c(Cc3ccco3)nc2n(Cc2cccs2)c1=O	407		30	19		42					
CCCn1c(=O)c2[nH]c(Cc3ccccc3)nc2n(CCOCC)c1=O			5	13	22	2					
CCCn1c(=O)c2[nH]c(Cc3ccccc3)nc2n(CCSCC)c1=O			12	8	33	1					
CCn1c(=O)c2[nH]c(Cc3c(F)cccc3F)nc2n(Cc2cccs2)c1=O			52	21	28	38					
O=c1c2[nH]c(-c3cccs3)nc2n(CC2CCCCC2)c(=O)n1CC1CCCCC1			10	14	2	2					
CCn1c(=O)c2c(nc(Cc3ccco3)n2C)n(Cc2cccs2)c1=O	100					22	8.1	3.7	26.9	219	
CCCn1c(=O)c2[nH]c(-c3ccccc3)nc2n(CC2CCCO2)c1=O (stereo not drawn)	224	135	64	37							
CCCn1c(=O)c2[nH]c(Cc3ccccc3)nc2n(CC[S+]([O-])CC)c1=O (stereo not drawn)			1	7	10	18					
CCSCCn1c(=O)n(CC)c(=O)c2[nH]c(Cc3ccccc3)nc21			5	0	34	10					
Cn1c(=O)c2[nH]c(Cc3cccs3)nc2n(CC2CCCCC2)c1=O			2	11	42	2					
CCOCCn1c(=O)n(CC)c(=O)c2[nH]c(-c3ccc(-c4ccccc4)cc3)nc21			46	28	19	17					
CCn1c(=O)c2[nH]c(Cc3ccccc3)nc2n(CCS(=O)(=O)CC)c1=O			55	1	6	6					
CCn1c(=O)c2[nH]c(-c3ccccc3)nc2n(CC[S+]([O-])CC)c1=O (stereo not drawn)			32	20	29	0					
CCSCCn1c(=O)n(CC)c(=O)c2[nH]c(-c3ccccc3)nc21	148	407		12				0.3	479		0.9
CCn1c(=O)c2c(nc(Cc3cccs3)n2C)n(Cc2ccccc2)c1=O	389					6	2.1	1.1	372	759	
